The Kd is the concentration at which binding is half-saturated. A higher Kd goes with weaker binding. The IC50 is the concentration that gives 50% inhibition.

The text below walks through data of ChEMBL document CHEMBL2163334, “Discovery of highly potent and selective pan-Aurora kinase inhibitors with enhanced in vivo antitumor therapeutic index” (J Med Chem, 2012).

For assay [1], the target named is T1, Aurora kinase B (Homo sapiens, UniProt Q96GD4). Put plainly: Binding affinity to Aurora kinase B catalytic domain by competition binding assay.
Assay [2] relates to HCT-116. Nature of the assay: Antiproliferative activity against human HCT116 cells after 72 hrs by BrdU-based ELISA. Format: functional, cell-based. The note with it: HCT-116, 72 h. In a few lines:
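HCT-116 cells in McCoy's 5A with 10% FBS and pen/strep, seeded 800 cells/well, left overnight at 37 °C, 5% CO2. Nine-point 3-fold serial dilutions in DMSO added for 72 h; BrdU colorimetric ELISA read at 450 and 690 nm. IC50 is the concentration halving proliferation; duplicate runs averaged.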

In assay [3] the target is T1, Aurora kinase B. Put plainly: Inhibition of Aurora kinase B-mediated histone H3 Ser10 phosphorylation in human HCT116 cells after 2 hrs by sandwich ELISA. It counts as cell-based, HCT-116. The essentials:
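HCT-116 cells seeded 4 × 10⁴/well, 4-6 h at 37 °C, then arrested overnight (16-18 h) with nocodazole at 66 ng/mL final. Treated 2 h with nine-point 3-fold dilutions in DMSO; lysed with phosphatase inhibitor, phospho-H3 (Ser10) sandwich ELISA read at 450 nm. IC50 = 50% inhibition of phosphorylation; duplicate runs averaged.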
A general note: In an ELISA, binding on a coated surface is turned into a signal by an enzyme label.

Assay [4] addresses T2, Aurora kinase A (Homo sapiens, UniProt O14965).
T2 sequence (O14965 whole entry): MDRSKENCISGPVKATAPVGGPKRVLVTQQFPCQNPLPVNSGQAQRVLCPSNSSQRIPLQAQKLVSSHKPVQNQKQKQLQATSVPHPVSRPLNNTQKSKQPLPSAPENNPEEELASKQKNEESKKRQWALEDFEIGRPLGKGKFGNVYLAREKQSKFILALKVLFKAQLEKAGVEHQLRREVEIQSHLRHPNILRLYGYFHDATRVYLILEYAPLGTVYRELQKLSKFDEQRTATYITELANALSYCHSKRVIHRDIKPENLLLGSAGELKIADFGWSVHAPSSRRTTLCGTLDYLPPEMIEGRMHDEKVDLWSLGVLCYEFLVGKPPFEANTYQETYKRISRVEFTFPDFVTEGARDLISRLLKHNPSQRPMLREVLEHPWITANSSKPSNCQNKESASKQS
Put plainly: Binding affinity to Aurora kinase A catalytic domain by competition binding assay.

T1 sequence (Q96GD4 whole entry, the tested form may be a part): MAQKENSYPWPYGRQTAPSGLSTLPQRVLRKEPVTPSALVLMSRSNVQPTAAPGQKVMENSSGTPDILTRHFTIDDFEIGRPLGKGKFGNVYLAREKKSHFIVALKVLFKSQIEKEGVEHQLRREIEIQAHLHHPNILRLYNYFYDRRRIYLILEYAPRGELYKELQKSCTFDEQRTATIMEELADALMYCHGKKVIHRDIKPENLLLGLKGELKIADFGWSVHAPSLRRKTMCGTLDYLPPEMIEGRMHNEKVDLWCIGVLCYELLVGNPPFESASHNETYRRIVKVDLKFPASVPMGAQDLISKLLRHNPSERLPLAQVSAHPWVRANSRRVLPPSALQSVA

Take `Cc1cc(Nc2nc(Sc3ccc(NC(=O)CN4CC[C@@H](O)C4)cc3)nn3cccc23)n[nH]1`: the Kd in assay [1] was 6.6 nM; in assay [4], 10.5 nM. In addition, the results for the IC50 in assay [2] and in assay [3] were 74 nM and 103 nM, respectively.

Turning to `Cc1cc(Nc2nc(Sc3ccc(NC(=O)CN4CC[C@@H](OCCO)C4)cc3)nn3cccc23)n[nH]1`, the Kd in assay [1] worked out at 1.7 nM; in assay [4], 4.5 nM. Besides, the results for the IC50 in assay [2] and in assay [3] were 5 nM and 13 nM, respectively.

Regarding `Cc1cc(Nc2nc(Sc3ccc(NC(=O)CN4CCC(C(=O)N5CCCC5)C4)cc3)nn3cccc23)n[nH]1` (racemic), the Kd in assay [1] is 2.4 nM; in assay [4], 8.8 nM. Further, the IC50 in assay [2] came out at 2.9 nM; in assay [3] it was 9 nM.

With `Cc1cc(Nc2nc(Sc3ccc(NC(=O)CN4CC[C@@H](NS(C)(=O)=O)C4)cc3)nn3cccc23)n[nH]1`, the Kd in assay [1] was found to be 3.2 nM; in assay [4], 12.3 nM. In addition, the values for the IC50 in assay [2] and in assay [3] were 270 nM and 362 nM, respectively.

In the case of `Cc1cc(Nc2nc(Sc3ccc(NC(=O)CN4CC[C@@H](OC(C)(C)C)C4)cc3)nn3cccc23)n[nH]1`, the Kd in assay [1] amounted to 3.6 nM; in assay [4] it was 25 nM. The IC50 in assay [2] is 2.6 nM; in assay [3], 8.9 nM.

As for `Cc1cc(Nc2nc(Sc3ccc(NC(=O)CN4CC[C@@H](S(=O)(=O)C(C)(C)C)C4)cc3)nn3cccc23)n[nH]1`, the Kd in assay [1] worked out at 4.3 nM; in assay [4], 4 nM. The IC50 was determined as 9.2 nM in assay [2] and 28.6 nM in assay [3].

On to `Cc1cc(Nc2nc(Sc3ccc(NC(=O)CN4CC[C@@H](OCCN5CCN(C)CC5)C4)cc3)nn3cccc23)n[nH]1`, for which the values for the Kd in assay [1] and in assay [4] were 2.9 nM and 12.5 nM, respectively. The IC50 in assay [2] came out at 29.8 nM; in assay [3], 169 nM.

For `Cc1cc(Nc2nc(Sc3ccc(NC(=O)CN4CC[C@@H](C(=O)N5CCC(O)CC5)C4)cc3)nn3cccc23)n[nH]1`, the figures for the Kd in assay [1] and in assay [4] were 3.7 nM and 4 nM, respectively. For the same molecule, the IC50 in assay [2] is 105 nM; in assay [3], 293 nM.

As for `Cc1cc(Nc2nc(Sc3ccc(NC(=O)CN4CCC(C(=O)C(C)(C)C)C4)cc3)nn3cccc23)n[nH]1` (racemic), the Kd in assay [1] came to 6.1 nM; in assay [4] it was 16.9 nM. The IC50 in assay [2] is 12.5 nM; in assay [3] it was 44.8 nM.

Regarding `Cc1cc(Nc2nc(Sc3ccc(NC(=O)CN4CC[C@@H](C(=O)NC5CCC5)C4)cc3)nn3cccc23)n[nH]1`, the Kd came out at 3.3 nM in assay [1] and 4.2 nM in assay [4]. In addition, the results for the IC50 in assay [2] and in assay [3] were 1.3 nM and 9.3 nM, respectively.

As for `Cc1cc(Nc2nc(Sc3ccc(NC(=O)CN4CC[C@@H](C(=O)N5CCCC5)C4)cc3)nn3cccc23)n[nH]1`, the Kd in assay [1] was 2.5 nM; in assay [4] it was 6.3 nM. Besides, the half-maximal inhibitory concentration (IC50) in assay [2] is 2.2 nM; in assay [3], 6.3 nM.

For `Cc1cc(Nc2nc(Sc3ccc(NC(=O)CN4CC[C@H](O)C4)cc3)nn3cccc23)n[nH]1`, the Kd in assay [1] is 14.8 nM; in assay [4], 39 nM. The IC50 in assay [2] stood at 227 nM; in assay [3] it was 420 nM.

Regarding `Cc1cc(Nc2nc(Sc3ccc(NC(=O)CN4CC[C@@H]([S+]([O-])C(C)(C)C)C4)cc3)nn3cccc23)n[nH]1` (stereo not given in full), the equilibrium dissociation constant (Kd) in assay [1] came to 3.1 nM; in assay [4] it was 2.8 nM. In addition, the IC50 was found to be 3.4 nM in assay [2] and 11.9 nM in assay [3].

On to `Cc1cc(Nc2nc(Sc3ccc(NC(=O)CN4CC[C@@H](C(=O)N5CCCCC5)C4)cc3)nn3cccc23)n[nH]1`, for which the Kd was found to be 2.9 nM in assay [1] and 6.4 nM in assay [4]. Besides, the values for the IC50 in assay [2] and in assay [3] were 3.2 nM and 10 nM, respectively.

With `Cc1cc(Nc2nc(Sc3ccc(NC(=O)CN4CC[C@@H](SC(C)(C)C)C4)cc3)nn3cccc23)n[nH]1`, the figures for the dissociation constant (Kd) in assay [1] and in assay [4] were 14.2 nM and 25.2 nM, respectively. In addition, the IC50 came to 19.3 nM in assay [2] and 94.5 nM in assay [3].
